Measured values as given in paper PMC9547662 (Investigational new drugs, 2018).

Experiments:
MM.1S cells [1] = test: Detection of mitochondrial superoxide; type: cell-based, human; details: 24 hours; for mitochondrial superoxide induction (rank among six drug candidates): 0.6, 1.25, 2.5 and 5μM
U266 cells [2] = test: Detection of mitochondrial superoxide; type: cell-based, human; details: 24 hours
MM.1S cells [3] = test: MTS assay of cell growth in MM.1S cells; type: cell-based, human
U266 cells [4] = test: Viability by DAPI staining; type: cell-based, human; details: 5μM, 24 hours
Outline: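 Over 24 hours, U266 cells (RPMI 1640, 10% heat-inactivated FBS, 1% L-glutamine, penicillin-streptomycin; 5% CO2, 37°C) were treated with test compound at 5μM, alone or with 200μM pyocyanin. Vehicle was the negative control and 200μM pyocyanin the positive control. Cells were stained with DAPI, and viability was scored by flow cytometry as percentage DAPI-negative. Mean and SEM are reported.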

U266 cells [5] = test: MTS assay of cell growth in U266 cells; type: cell-based, human; details: 5μM single agent, 24, 48 and 72 hours
[6] = test system: ARE/Nrf2 transcriptional activity; test: ARE/NRF2 luciferase reporter assay in ARE/HepG2/Luciferase reporter cells; type: cell-based; details: 24 hours; for IC50: read-out: IC50 in HepG2 ARE/NRF2 reporter assay, 200μM t-BHQ, compounds 20nM to 10μM
Outline: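 HepG2 ARE-luciferase reporter cells (7,000/well) cultured 24 h before test compound; t-BHQ added 30 min later; 24 h at […]; one-step luciferase reagent, luminescence read. Screen: 5μM, 200 or 500μM t-BHQ, two independent runs, Z-scores normalized to mean of compound-treated wells. Dose-response: […] serial dilutions 20nM–10μM plus 200μM t-BHQ; 0.5% DMSO control; percent of DMSO control.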

[7] = test system: NRF2 nuclear translocation; test: NRF2 nuclear translocation high-content screen in HepG2 cells; type: cell-based; details: 0.625-10μM compound + 200μM t-BHQ, 2 hours
[8] = test system: NRF2 nuclear translocation; test: NRF2 nuclear translocation assay in MM.1S cells; type: cell-based, human; details: 2 hours, no t-BHQ
Outline: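 MM.1S cells (300,000/well) exposed 2 h to test compound, DMSO or 2 mM N-acetyl-L-cysteine; fixed 4% PFA 30 min, permeabilized/blocked (2% BSA, 0.1% Triton X-100) 30 min; stained with Hoechst 33342 (4ug/mL) and NRF2-Alexa Fluor 488 antibody (1:1000); high-content imaging and image analysis; NRF2 inhibition expressed as Z-scores.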

IC50 [6] [nM] | Molecule | mitochondrial superoxide induction (rank among six drug candidates) (MM.1S cells [1]) | effect on nuclear translocation of NRF2 (ratio of cytoplasmic to nuclear NRF2) [7] | also measured
 | Cn1c2cccc(=O)c-2nc2ccccc21 [Pyocyanin, pyocyanin] |  |  | mitochondrial superoxide induction (MM.1S cells [1]; serial dilutions 0 to 300μM): efficient and dose-dependent induction of mitochondrial superoxide; mitochondrial superoxide induction (U266 cells [2]; serial dilutions 0 to 300μM): efficient and dose-dependent induction of mitochondrial superoxide
 | brusatol |  |  | cell growth (MM.1S cells [3]; 5μM single agent, 24, 48 and 72 hours): efficiently suppressed growth; viability (percentage of DAPI-negative viable cells) (U266 cells [4]): decreased viability; mitochondrial superoxide levels (U266 cells [2]; 5μM): increased superoxide levels; cell growth (U266 cells [5]): efficiently suppressed growth
160 | Cc1ccc(C(=O)Cn2c3c(sc2=N)CCCC3)cc1 [Pifithrin-α, pifithrin-α] |  |  | 
2410 | O=C1NCCc2[nH]c(-c3ccncc3)cc21 [PHA-767491] | most potent superoxide inducer | affected nuclear translocation of NRF2 | cell growth (MM.1S cells [3]; 2.5μM and 5μM, 48 hours): significant inhibition of cell growth
620 | vitamin B12 |  |  | 
2700 | C=CCc1cccc(/C=N/NC(=O)CN2CCN(Cc3ccccc3)CC2)c1O [PAC-1] |  |  | 
1000 | Cc1ccc(NC(=O)c2cccc(C(C)(C)C#N)c2)cc1Nc1ccc2ncn(C)c(=O)c2c1 [AZ-628] | followed by AZ-628 | affected nuclear translocation of NRF2 | cell growth (MM.1S cells [3]; 2.5μM and 5μM, 48 hours): significant inhibition of cell growth
310 | N#C/C(=C(/N)Sc1ccc(N)cc1)c1ccccc1C(F)(F)F [SL-327] | followed by AZ-628 and SL-327 | affected nuclear translocation of NRF2 | effect on nuclear translocation of NRF2 [8]: anticipated inhibitory effect on nuclear translocation of NRF2
 | CC(C)(C)c1cc(O)ccc1O [t-BHQ, tert-butylhydroquinone] |  |  | induction of NRF2 transcriptional activity ([6]; 200μM or 500μM t-BHQ, HepG2 cells): robust induction of NRF2 transcriptional activity
